Measured values published in PubChem BioAssay.
Active and inactive are the calls of the source.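 How the source made its calls, unless noted: active means viability at or below 10% of carrier control in both of two separate runs; inconclusive means viability at or below 10% in only one of the two runs; inactive means the rest.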

Columns and labels:
[1] = reducers of endogenous Her2 protein level, primary screen, SKBR3 breast tumor cells, AlphaScreen, ATP viability (AID 461;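 active means Her2 level under about 52% in both replicate screens, with viability over 70% of control, limit read from the data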;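 on Her2 level: lower value means less Her2 protein in the cells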;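 on viability: percent of carrier control wells set as 100% viability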); conditions: 18-24 h, measured here: SKBR3 viability, ATP luminescence, at 10 µM
[2] = target: Receptor tyrosine-protein kinase erbB-2 (Homo sapiens) (UniProt P04626); experiment: as above; conditions: 18-24 h, at 10 µM, stronger effect = lower value
Sequence of Receptor tyrosine-protein kinase erbB-2 (Homo sapiens) (P04626 whole entry, looked up): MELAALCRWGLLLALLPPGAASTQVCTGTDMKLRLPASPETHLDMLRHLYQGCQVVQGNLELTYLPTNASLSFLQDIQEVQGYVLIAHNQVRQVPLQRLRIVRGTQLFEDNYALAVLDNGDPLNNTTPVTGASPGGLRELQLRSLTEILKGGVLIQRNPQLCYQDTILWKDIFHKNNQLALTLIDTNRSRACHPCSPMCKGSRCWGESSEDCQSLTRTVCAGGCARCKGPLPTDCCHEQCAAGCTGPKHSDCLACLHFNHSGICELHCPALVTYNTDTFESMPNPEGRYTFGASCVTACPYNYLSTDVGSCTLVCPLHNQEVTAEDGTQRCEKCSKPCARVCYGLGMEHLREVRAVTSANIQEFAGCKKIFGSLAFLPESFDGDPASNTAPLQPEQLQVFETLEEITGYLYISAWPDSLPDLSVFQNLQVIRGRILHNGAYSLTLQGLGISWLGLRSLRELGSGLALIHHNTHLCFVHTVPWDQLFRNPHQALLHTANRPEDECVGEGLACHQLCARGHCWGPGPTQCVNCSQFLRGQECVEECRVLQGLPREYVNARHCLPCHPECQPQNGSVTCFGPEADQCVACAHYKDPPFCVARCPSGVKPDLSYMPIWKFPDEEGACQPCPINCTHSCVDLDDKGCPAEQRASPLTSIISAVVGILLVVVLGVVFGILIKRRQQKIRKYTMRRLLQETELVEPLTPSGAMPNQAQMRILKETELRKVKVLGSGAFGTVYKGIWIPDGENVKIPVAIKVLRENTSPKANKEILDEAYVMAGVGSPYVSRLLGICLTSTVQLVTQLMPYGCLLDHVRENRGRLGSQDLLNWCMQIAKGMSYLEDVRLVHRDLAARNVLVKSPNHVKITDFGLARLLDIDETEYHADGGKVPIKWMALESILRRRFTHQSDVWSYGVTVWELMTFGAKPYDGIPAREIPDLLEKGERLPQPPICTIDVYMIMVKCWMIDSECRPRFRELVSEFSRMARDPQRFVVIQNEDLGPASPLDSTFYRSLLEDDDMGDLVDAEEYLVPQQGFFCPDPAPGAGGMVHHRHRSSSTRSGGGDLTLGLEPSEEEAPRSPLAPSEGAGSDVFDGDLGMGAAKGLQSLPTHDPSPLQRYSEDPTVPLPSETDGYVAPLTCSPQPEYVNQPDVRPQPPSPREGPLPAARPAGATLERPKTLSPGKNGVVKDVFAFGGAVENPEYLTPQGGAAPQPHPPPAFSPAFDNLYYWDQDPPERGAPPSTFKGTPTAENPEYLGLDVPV

[3] = SK-BR-3 cell growth inhibitors, pilot screen, 24 h, human (AID 572); conditions: SK-BR-3 viability, CellTiter-Glo luminescence, at 10 µM, stronger effect = lower value;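 further: compound exposure lasted between 18 and 24 h rather than exactly 24 h; 100% = carrier-treated control wells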
[4] = HUVEC growth inhibition – cell-based, human, primary screen (AID 575;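 active means viability at or below 30% in both replicate assays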;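 further: 100% = median of untreated cell wells with 0.1% DMSO on each plate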); conditions: HUVEC proliferation, CellTiter-Glo luminescence, 72 h; at 10 µM; stronger effect = lower value
Procedure, shortened: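 Material: primary human umbilical vein endothelial cells / Schedule: 72 h exposure, 37 °C, 5% CO2, 30 min RT equilibration / Signal: ATP-based CellTiter-Glo luminescent read / Read-out basis: percent of median DMSO-control luminescence / Control set: 32 DMSO-only cell-control wells (high), 32 MePR drug-control wells (low) per plate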

[5] = growth inhibitors of H69AR lung tumor, primary screen, human, duplicate replicates (AID 580;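 active means viability at or under a set limit in both replicates, limit being median viability minus 3 SD, cut at about 48% in these data, passing the limit was not always enough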;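 further: 100% = mean luminescence of untreated wells and 0% = no signal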); conditions: H69AR lung tumor cells viability, ATP luminescence, 72 h; at 10 µM; stronger effect = lower value
[6] = reversal of MRP1-mediated doxorubicin resistance, pilot screen, H69AR cells, doxorubicin co-treatment (AID 601;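 active means viability loss from added drug above about 55%, and viability with drug at most 40%, in both replicates, limit read from the data, passing the limit was not always enough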); conditions: CellTiter-Glo, 72 h, at 10 µM; for differential viability (reversal): stronger effect = higher value
[7] = 384-well plate pilot, post-Golgi transport modulator project, inhibition of yeast transport mutant growth (AID 636; in the data active means inhibition above about 31%); conditions: absorbance 615 nm, about 18 h, stronger effect = higher value
[8] = growth suppression of yeast trafficking mutant, preliminary HTS, modulators of trafficking downstream of Golgi apparatus project, 1536-format plate, OD 615 nm (AID 637; in the data active means inhibition above about 30%); conditions: yeast transport mutant growth, absorbance 615 nm, 18 h; stronger effect = higher value
[9] = H69AR cells + 2 uM doxorubicin, measured here: viability with 2 uM doxorubicin, stronger effect = lower value
[10] = H69AR cells, compound alone cytotoxicity

SMILES | viability [1] [%] | Her2 level [2] | viability [3] | viability [4] | viability [5] | differential viability (reversal) ([6]; H69AR cells + 2 uM doxorubicin) | viability [6, 9] [%] | viability [6, 10] [%] | inhibition [7] | inhibition [8]
O=C(c1cccc(C(=O)N2CCN(c3ccccc3)CC2)c1)N1CCN(c2ccccc2)CC1 | 95.5 | 106% (inactive) | 95.5% (inactive) | 81.3% (inactive) | 90.7% (inactive) | 6.69% (inactive) | 84 | 90.7 | -2.47% (inactive) | -0.33% (inactive)
COc1cc(C(=O)Nc2cc(Cl)ccc2C)c(-n2cnnn2)cc1OC | 102 | 98% (inactive) | 102% (inactive) | 92.6% (inactive) | 94.9% (inactive) | 4.13% (inactive) | 90.8 | 94.9 | -8% (inactive) | 2.95% (inactive)
COc1ccc(C(=O)OCC(=O)NCc2ccco2)cc1OC | 110 | 89.5% (inactive) | 110% (inactive) | 102% (inactive) | 78.4% (inactive) | -3.74% (inactive) | 82.1 | 78.4 | -1.95% (inactive) | -6.23% (inactive)
COc1ccc(C2(CN(C(C)=O)C(C)=O)CCCC2)cc1OC | 89.5 | 93% (inactive) | 89.5% (inactive) | 114% (inactive) | 90.4% (inactive) | 1.69% (inactive) | 88.7 | 90.4 | -4.8% (inactive) | -4.92% (inactive)
O=C(CN1CCOCC1)N1CCCc2c1c(=O)oc1ccc(OCc3ccccc3)cc21 | 82 | 99.5% (inactive) | 82% (inactive) | 94.8% (inactive) | 77.2% (inactive) | 4.61% (inactive) | 72.6 | 77.2 | -5.07% (inactive) | -4.1% (inactive)
CCOc1ccc(NC(=O)CN(C)S(=O)(=O)c2cccs2)cc1 | 104 | 100% (inactive) | 104% (inactive) | 101% (inactive) | 93.9% (inactive) | 6.1% (inactive) | 87.8 | 93.9 | -3.2% (inactive) | 1.45% (inactive)
CCC(C)n1[nH]c(=O)c2c(C)cc(C)nc21 (stereo not given) | 97.5 | 91.5% (inactive) | 97.5% (inactive) | 95.8% (inactive) | 98.8% (inactive) | 9.86% (inactive) | 88.9 | 98.8 | -5.26% (inactive) | -1.64% (inactive)
CC(NC(=O)c1ccco1)C(c1cccs1)N1CCN(c2ccc(F)cc2)CC1 (stereo not given) | 96 | 89% (inactive) | 96% (inactive) | 67.9% (inactive) | 86.2% (inactive) | -15.7% (inactive) | 102 | 86.2 | -4.13% (inactive) | 0.16% (inactive)
Cc1nc2cccc(C(=O)NC3CCCCC3)c2o1 | 100 | 101% (inactive) | 100% (inactive) | 98.6% (inactive) | 93.1% (inactive) | 8.96% (inactive) | 84.2 | 93.1 | -3.73% (inactive) | 7.05% (inactive)
CCCCn1c(SCC(=O)Nc2cc(C)on2)nnc1-c1cccnc1 | 96.5 | 111% (inactive) | 96.5% (inactive) | 87.8% (inactive) | 104% (inactive) | -2.12% (inactive) | 106 | 104 | -0.67% (inactive) | 11% (inactive)
Cc1cc(C(=O)OCCO)c(C#N)c(N)n1 | 92 | 90.5% (inactive) | 92% (inactive) | 95.9% (inactive) | 92.1% (inactive) | -5.51% (inactive) | 97.6 | 92.1 | -3.87% (inactive) | 1.94% (inactive)
COCCOC(=O)c1[nH]c2c(c1C)C(=O)CC(c1ccc(N(C)C)cc1)C2 (stereo not given) | 111 | 116% (inactive) | 111% (inactive) | 91.1% (inactive) | 83.5% (inactive) | -20.9% (inactive) | 104 | 83.5 | -6.16% (inactive) | -5.87% (inactive)
CN1C(=O)CC(N2CCC(C(N)=O)(N3CCCCC3)CC2)C1=O (stereo not given) | 104 | 86% (inactive) | 104% (inactive) | 104% (inactive) | 98.9% (inactive) | 7.3% (inactive) | 91.6 | 98.9 | -6.8% (inactive) | 5.25% (inactive)
CCc1ccccc1N=C1SCC(=O)N1C | 96.5 | 102% (inactive) | 96.5% (inactive) | 87.9% (inactive) | 97% (inactive) | 10.1% (inactive) | 86.8 | 97 | -6.67% (inactive) | -4.26% (inactive)
COc1ccc2nc3oc(C(=O)NC4CCN(Cc5ccccc5)CC4)cc3cc2c1 | 76.5 | 89.5% (inactive) | 76.5% (inactive) | 57.5% (inactive) | 82.6% (inactive) | 1.69% (inactive) | 80.9 | 82.6 | -2.76% (inactive) | -14.8% (inactive)
Cc1ccc(C2c3sc(=O)[nH]c3SC3C(=O)NC(=O)C32)cc1 (stereo not given) | 94 | 87% (inactive) | 94% (inactive) | 111% (inactive) | 105% (inactive) | 6.17% (inactive) | 99.2 | 105 | -5.62% (inactive) | -4.29% (inactive)
O=C(NCC1COc2ccccc2O1)C1CCCN(S(=O)(=O)c2cnc[nH]2)C1 (stereo not given) | 88 | 101% (inactive) | 88% (inactive) | 91.9% (inactive) | 109% (inactive) | 18.9% (inactive) | 89.7 | 109 | -2.13% (inactive) | -2.95% (inactive)
CCOc1cc(C(=O)Nc2ccon2)cc(OCC)c1OCC | 100 | 110% (inactive) | 100% (inactive) | 96.8% (inactive) | 99.4% (inactive) | 2.21% (inactive) | 97.2 | 99.4 | -3.03% (inactive) | -1.17% (inactive)
CCS(=O)(=O)N1CCCC(c2nc(-c3cccc(OC)c3)no2)C1 (stereo not given) | 100 | 110% (inactive) | 100% (inactive) | 96.7% (inactive) | 92.7% (inactive) | 0.525% (inactive) | 92.2 | 92.7 | -3.84% (inactive) | -2.7% (inactive)
CCCCC(c1nnnn1C1CCCC1)N1CCN(C2CCCCC2)CC1 (stereo not given) | 81.5 | 74% (inactive) | 81.5% (inactive) | 106% (inactive) | 92.7% (inactive) | 20.4% (inactive) | 72.2 | 92.7 | -6.62% (inactive) | 1.83% (inactive)
Clc1ccc(SCCn2ccnc2)cc1 | 96 | 96% (inactive) | 96% (inactive) | 94.3% (inactive) | 96.2% (inactive) | 11.8% (inactive) | 84.3 | 96.2 | -6.22% (inactive) | -10.2% (inactive)
COC(=O)c1ccccc1S(=O)(=O)NC(=O)c1ccccc1 | 107 | 74% (inactive) | 107% (inactive) | 107% (inactive) | 88.2% (inactive) | 5.66% (inactive) | 82.5 | 88.2 | -1.82% (inactive) | -3.81% (inactive)
Cc1ccc(C)c(N2CCN(C(=O)CCCn3c(=S)[nH]c4cc5c(cc4c3=O)OCO5)CC2)c1 | 73.5 | 88.5% (inactive) | 73.5% (inactive) | 62.5% (inactive) | 94% (inactive) | 4.74% (inactive) | 89.2 | 94 | -3.38% (inactive) | -0.33% (inactive)
CCOC(=O)C1=C(C)N=c2s/c(=C\c3cccn3C)c(=O)n2C1c1cccc(OC)c1OC (stereo not given) | 89 | 87% (inactive) | 89% (inactive) | 75.7% (inactive) | 87.4% (inactive) | -1.62% (inactive) | 89 | 87.4 | -1.56% (inactive) | -2.13% (inactive)
O=C(OCC(=O)N1CCC(Cc2ccccc2)CC1)c1ccc[nH]c1=O | 80.5 | 102% (inactive) | 80.5% (inactive) | 117% (inactive) | 92.6% (inactive) | 2.25% (inactive) | 90.4 | 92.6 | 0.13% (inactive) | -12.3% (inactive)
CN1CCCN(C(=O)c2cc(=O)[nH]c3ccccc23)c2nc3ccccc3nc21 | 114 | 90% (inactive) | 114% (inactive) | 84.2% (inactive) | 79.9% (inactive) | 0.575% (inactive) | 79.3 | 79.9 | -4.93% (inactive) | -2.79% (inactive)
COc1ccccc1Nc1ncnc2c1cnn2-c1cccc(C)c1 | 94.5 | 88.5% (inactive) | 94.5% (inactive) | 87.7% (inactive) | 95.4% (inactive) | 10.9% (inactive) | 84.5 | 95.4 | -5.33% (inactive) | -8.71% (inactive)
